The subject of assay [1] is HepG2. Kind of assay: Cytotoxicity against human HepG2 cells after 72 hrs by MTT assay. It is filed as cell-based. An outline of the steps: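 Cells in RPMI with 10% FBS, glutamine and penicillin/streptomycin were grown 24 h at 37 °C, 6% CO2, then exposed to a concentration range for 72 h. Wells were checked microscopically for precipitate. MTT (5 mg/mL in PBS) was added in serum-free medium for 2 h, formazan dissolved in DMSO, and absorbance read at 570 nm (630 nm reference). Viability is % of untreated control; the 50% cytotoxic concentration comes from the dose–response curve, mean of three experiments.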
(In general: Formazan colour is commonly taken as a measure of viable cells.)

The nature of assay [2]: Selectivity index, ratio of IC50 for human HepG2 cells to IC50 for chloroquine-resistant Plasmodium falciparum W2.
For assay [3], the system named is Plasmodium falciparum. The assay can be described thus: Antiplasmodial activity against chloroquine-resistant Plasmodium falciparum W2 infected in human erythrocyte after 48 hrs by flow cytometry. Type of assay: functional, organism-based. An outline of the steps: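 W2 strain (chloroquine-, pyrimethamine- and proguanil-resistant) kept in RPMI 1640 with 25 mM HEPES, 25 mM NaHCO3 and 10% A+ human serum. Cultures held at 37 °C under 10% O2, 6% CO2, 84% N2. Assay wells at 2% haematocrit; compounds added in DMSO or water. Incubated 48 h with no medium change. Infected erythrocytes counted by hydroethidine flow cytometry. IC50 taken from three independent experiments.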
For orientation: A flow cytometer gives signals particle by particle.

Assay [4] has as its system K562. The assay can be described thus: Cytotoxicity against human K562 cells after 72 hrs by flow cytometry. Type of assay: functional, cell-based. An outline of the steps: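 Cells were treated with a concentration range for 72 h at 37 °C, 6% CO2, with solvent and doxorubicin controls, and wells were checked for precipitate. Cells were stained with propidium iodide and live cells counted by flow cytometry. IC50 is the concentration giving a 50% decrease in proliferation versus control, from nonlinear regression of dose–response curves, mean of three independent experiments.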

Assay [5] is described as follows: Selectivity index, ratio of IC50 for human K562 cells to IC50 for chloroquine-resistant Plasmodium falciparum W2.
Assay [6] concerns Leishmania donovani. Kind of assay: Antileishmanial activity against GFP-transfected Leishmania donovani HOM/IN/01/2001 promastigotes after 72 hrs. It is filed as functional, organism-based. The following applies: HOM/IN/01/2001, 72 h. In short, it runs like this: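 GFP-expressing promastigotes at 10⁵ parasites/mL in medium with 10% FCS and G418, exposed in duplicate to a concentration range of compounds in DMSO (final <0.5% v/v) for 72 h at 27 °C. DMSO and amphotericin B controls were included. Growth was read by flow cytometry (488 nm argon laser, green FL1 fluorescence). The IC50 is the 50% growth decrease, from three independent experiments.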

Assay [7] has as its system Toxoplasma gondii. Kind of assay: Antitoxoplasmic activity against Toxoplasma gondii PRU-betaGal tachyzoite after 96 hrs by colorimetric microtiter assay. It is filed as functional, organism-based. An outline of the steps: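 Confluent HFF monolayers (10⁴ cells seeded per well) in phenol red-free RPMI 1640 with 10% FCS and glutamine/penicillin–streptomycin were infected with 2×10³ tachyzoites per well for 3 h at 37 °C, 6% CO2. Compounds in DMSO (<0.5% v/v) were added in triplicate for 96 h. CPRG was then added for 24 h and β-galactosidase read at 570/630 nm, blanked on uninfected wells. IC50 from three independent experiments.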

[8] abbreviates: Homo sapiens, HepG2, 72 h, read-out: IC50.
Setting [9] is: Plasmodium falciparum, W2, 48 h, read-out: IC50.
Where [10] appears, read: Homo sapiens, K562, 72 h, read-out: IC50.

A value given as a limit tells only on which side of the number the result lay.

For orientation: IC50 means the midpoint of a concentration-inhibition curve. For `CC(C)=Cc1nc(Nc2cccc(C(F)(F)F)c2)c2cc([N+](=O)[O-])ccc2n1`, the IC50 in assay [1] (setting [8]) is > 100 µM; in assay [3] (setting [9]), 3.2 µM; in assay [4] (setting [10]), > 125 µM. The “Ratio IC50” value in assay [2] is 31.3; in assay [5], >39.
Compound `C[C@@H]1[C@H](O)[C@@H](C)/C=C/C=C/C=C/C=C/C=C/C=C/C=C/[C@H](O[C@@H]2O[C@H](C)[C@@H](O)[C@H](N)[C@@H]2O)C[C@@H]2O[C@](O)(C[C@@H](O)C[C@@H](O)[C@H](O)CC[C@@H](O)C[C@@H](O)CC(=O)O[C@H]1C)C[C@H](O)[C@H]2C(=O)O` [AMPHOTERICIN B] came in with an IC50 in assay [6] of 0.06 µM.
For the compound `Cc1ccc(S(=O)(=O)Cc2nc(Nc3cccc(Cl)c3)c3cc([N+](=O)[O-])ccc3n2)cc1`, the IC50 in assay [1] (setting [8]) is > 100 µM; in assay [3] (setting [9]) it was 1.3 µM; in assay [6], 11 µM; in assay [4] (setting [10]) it was > 125 µM; in assay [7], > 25 µM. The results for the “Ratio IC50” value in assay [2] and in assay [5] were >77 and >96, respectively.
Turning to `Cc1ccc(S(=O)(=O)Cc2nc(Nc3cccc(Br)c3)c3cc([N+](=O)[O-])ccc3n2)cc1`, the IC50 entry in assay [1] (hepg2), in assay [3] and in assay [4] (k562) was “ND(Insoluble)” each time.
Consider `Cc1ccc(S(=O)(=O)Cc2nc(Nc3ccc(F)cc3)c3ccccc3n2)cc1`, for which the IC50 is > 15 µM in assay [1] (setting [8]), 20 µM in assay [3] (setting [9]) and > 20 µM in assay [4] (setting [10]). In addition, the entries for the “Ratio IC50” value in assay [2] and in assay [5] were >0.75 and >1, respectively.
With `Cc1ccc(S(=O)(=O)Cc2nc(Nc3ccccc3Cl)c3ccccc3n2)cc1`, the IC50 was > 50 µM in assay [1] (setting [8]), 14 µM in assay [3] (setting [9]) and 24 µM in assay [4] (setting [10]). Moreover, the “Ratio IC50” value in assay [2] is given as >3.6; in assay [5], 1.7.
In the case of `CCc1nc(N)nc(N)c1-c1ccc(Cl)cc1` [PYRIMETHAMINE], the IC50 in assay [7] amounted to 1.5 µM.
As for `Cc1ccc(S(=O)(=O)Cc2nc(Nc3cccc(C(F)(F)F)c3)c3ccccc3n2)cc1`, the IC50 was > 25 µM in assay [1] (setting [8]), 15 µM in assay [3] (setting [9]) and > 25 µM in assay [4] (setting [10]). Further, the “Ratio IC50” value in assay [2] and in assay [5] was >1.7 in each case.
Consider `Cc1ccc(S(=O)(=O)Cc2nc(Nc3ccc(F)cc3)c3cc([N+](=O)[O-])ccc3n2)cc1`, for which the IC50 is > 50 µM in assay [1] (setting [8]); 2.2 µM in assay [3] (setting [9]); > 25 µM in assay [6]; > 125 µM in assay [4] (setting [10]); > 25 µM in assay [7]. The “Ratio IC50” value in assay [2] is >23; in assay [5], >57.
With `Cc1ccc(S(=O)(=O)Cc2nc(Nc3ccccc3)c3cc([N+](=O)[O-])ccc3n2)cc1`, the IC50 in assay [1] (setting [8]) was > 25 µM; in assay [3] (setting [9]), 5 µM; in assay [4] (setting [10]) it was > 125 µM. The results for the “Ratio IC50” value in assay [2] and in assay [5] were >5 and >25, respectively.
As to `CC(C)=Cc1nc(Nc2ccc(F)cc2)c2cc([N+](=O)[O-])ccc2n1`, the figures for the IC50 in assay [1] (setting [8]), in assay [3] (setting [9]) and in assay [4] (setting [10]) were 27 µM, 5.6 µM and > 62 µM, respectively. The results for the “Ratio IC50” value in assay [2] and in assay [5] were 4.8 and >11, respectively.
Consider `Cc1ccc(S(=O)(=O)Cc2nc(Nc3cccc(C(F)(F)F)c3)c3cc([N+](=O)[O-])ccc3n2)cc1`, for which the IC50 is > 100 µM in assay [1] (setting [8]); 0.95 µM in assay [3] (setting [9]); 24 µM in assay [6]; > 125 µM in assay [4] (setting [10]); > 25 µM in assay [7]. In addition, the “Ratio IC50” value in assay [2] is >105; in assay [5] it was >131.
With `C[C@H]1c2cccc(O)c2C(=O)C2=C(O)[C@]3(O)C(=O)C(C(N)=O)=C(O)[C@@H](N(C)C)[C@@H]3[C@@H](O)[C@@H]21.O` [DOXYCYCLINE], the results for the “Ratio IC50” value in assay [2] and in assay [5] were 3.1 and 2.3, respectively.
On to `Cc1ccc(S(=O)(=O)Cc2nc(Nc3ccccc3)c3ccccc3n2)cc1`, for which the IC50 entry in assay [1] (hepg2), in assay [3] and in assay [4] (k562) was “ND(Insoluble)” in each case.
For the compound `CC(C)=Cc1nc(Nc2cccc(Br)c2)c2cc([N+](=O)[O-])ccc2n1`, the IC50 was > 15 µM in assay [1] (setting [8]), 7.5 µM in assay [3] (setting [9]) and > 62 µM in assay [4] (setting [10]). Besides, the “Ratio IC50” value is >2 in assay [2] and >8 in assay [5].
For the compound `Cc1ccc(S(=O)(=O)Cc2nc(Nc3cccc(Br)c3)c3ccccc3n2)cc1`, the IC50 in assay [1] (setting [8]) is > 15 µM; in assay [3] (setting [9]), 13 µM; in assay [4] (setting [10]), > 15 µM. Further, the “Ratio IC50” value in assay [2] and in assay [5] was >1.2 throughout.
On to `COc1cccc2c1C(=O)c1c(O)c3c(c(O)c1C2=O)C[C@@](O)(C(=O)CO)C[C@@H]3O[C@H]1C[C@H](N)[C@H](O)[C@H](C)O1` [DOXORUBICIN], for which the IC50 in assay [1] (setting [8]) was 0.2 µM.
For `CC(C)=Cc1nc(Nc2ccccc2)c2cc([N+](=O)[O-])ccc2n1`, the results for the IC50 in assay [1] (setting [8]), in assay [3] (setting [9]) and in assay [4] (setting [10]) were 50 µM, 17 µM and > 125 µM, respectively. Also, the results for the “Ratio IC50” value in assay [2] and in assay [5] were 2.9 and >7, respectively.

Source of the values: ChEMBL document CHEMBL1154711, “Original quinazoline derivatives displaying antiplasmodial properties” (Eur J Med Chem, 2010).
